Bioassay records (PubChem)
Most compounds without a hit are left out; they make up all but 1.5% or so of the library.
C8 TRAIL sens = viability loss with TRAIL in NB7+C8 cells, primary screen, TRAIL sensitizer project, cell-based, ATPlite luminescence. inhibition (viability loss, TRAIL sensitization), % at 10 µM. 360,000 tested, 1% active. AID 624354, 2012;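 active = compounds causing at least 50% loss of cell viability in the single-dose screen, relative to plate controls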
FLuc inh counter = firefly luciferase enzyme inhibitors, primary screen, artefact control for luciferase-based inhibitor screens, biochemical, luminescence, ATPLite. 10 min. inhibition, % at 10 µM. Luciferin 4-monooxygenase (Photinus pyralis), P08659. 200,000 tested, 1.5% active;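 active = inhibition above about 50% when tested at 10 µM, limit read from the data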
Target sequence (P08659 whole entry, looked up): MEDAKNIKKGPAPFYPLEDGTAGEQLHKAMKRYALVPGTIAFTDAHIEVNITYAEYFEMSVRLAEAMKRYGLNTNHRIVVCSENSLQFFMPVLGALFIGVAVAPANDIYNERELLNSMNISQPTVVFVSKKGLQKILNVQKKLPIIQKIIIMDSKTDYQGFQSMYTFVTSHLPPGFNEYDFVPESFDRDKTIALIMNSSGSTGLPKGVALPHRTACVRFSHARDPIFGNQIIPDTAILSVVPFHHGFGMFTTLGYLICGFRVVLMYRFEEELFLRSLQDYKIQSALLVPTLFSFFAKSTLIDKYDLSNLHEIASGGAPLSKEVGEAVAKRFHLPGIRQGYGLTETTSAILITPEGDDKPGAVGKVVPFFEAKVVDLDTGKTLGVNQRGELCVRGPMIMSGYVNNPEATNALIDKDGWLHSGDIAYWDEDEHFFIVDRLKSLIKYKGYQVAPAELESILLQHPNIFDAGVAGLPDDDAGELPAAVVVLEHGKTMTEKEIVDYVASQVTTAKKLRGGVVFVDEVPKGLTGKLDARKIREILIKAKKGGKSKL
FLuc act counter = FLuc activators, initial screening, artefact control for FLuc-dependent activation tests, biochemical, ATPlite luminescence. activation factor at 10 µM. 200,000 tested, under 10 active. ATPlite luciferase biochemical, 10 min; 0 = ATP-free wells, 1 = DMSO control;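 active = luciferase activation factor, scaled between plate controls, of at least 2 with compound at 10 µM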
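Material: Luciferase/luciferin reagent mix | Doses: Test compounds dosed from 2 mM stocks in 100% DMSO | Timing: 10 min incubation after luciferase reagent addition, room temperature | Measured by: Luminescence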
PPC-1+TRAIL kill = compounds killing PPC-1 cancer cells with TRAIL present, primary screen, TRAIL potentiator project, ATPLite luminescence, uHTS | PPC-1 cells + TRAIL, ATPLite viability luminescence | cell killing (% activity), % at 4 µM or 5 µM | 220,000 tested, 0.41% active | AID 1443, 2008;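 active = cell killing above 50% in the first pass at 4 µM, then a duplicate retest at 5 µM averaging 50% or more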;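 note: plate controls were cells with TRAIL plus DMSO for no effect and medium-only wells lacking cells for full effect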
The depositor's hits bear a star.

How did CCC(O)(CC)C(=O)NN(C(=O)CCl)c1ccccc1 do in these assays?
C8 TRAIL sens: 19; FLuc inh counter: -5; FLuc act counter: 1.1; PPC-1+TRAIL kill: -6

How did COC(=O)c1ccccc1NC1=C/C(=N\S(=O)(=O)c2ccc(C(=O)O)cc2)c2ccccc2C1=O do in these assays?
C8 TRAIL sens: 69*

How did O=C(COc1ncnc2ccccc12)c1ccc(Cl)cc1 do in these assays?
C8 TRAIL sens: -3; FLuc inh counter: 80*; FLuc act counter: 0.2; PPC-1+TRAIL kill: 33

What do the screens show for `Cc1ccc(S(=O)(=O)N(C)C)cc1NC(=O)CN1C(=O)NC(Cc2ccccc2)C1=O` (stereo unspecified)?
C8 TRAIL sens: -1

Results for O=S(=O)(NC(=S)c1ccccc1)c1ccc(F)cc1 ?
C8 TRAIL sens: 10

Results for CC(C)N(Cc1ccccc1)C(=O)COC(=O)c1cnc(Cl)c(Cl)c1 ?
C8 TRAIL sens: 75*

Results for O=Cc1ccc(O)c2ncccc12 ?
C8 TRAIL sens: 56*; PPC-1+TRAIL kill: 12

What do the screens show for `Cc1ccc(NC(=O)CSCC(=O)Nc2cc(S(=O)(=O)N3CCOCC3)ccc2OC(C)C)cc1`?
C8 TRAIL sens: -8

How did O=C1/C(=C/N(C(=O)c2ccco2)c2ccc(Cl)cc2)Sc2ccccc21 do in these assays?
C8 TRAIL sens: 55*; FLuc inh counter: 86*; FLuc act counter: 0.1; PPC-1+TRAIL kill: 31

Results for COc1cccc(-c2cc3nc(-c4ccccc4)cc(=O)n3[nH]2)c1 ?
C8 TRAIL sens: 41*

What do the screens show for `Cc1cccc(NC(=O)CCc2ccc(N3C(N)=NC(N)=NC3(C)C)cc2)c1`?
C8 TRAIL sens: 80*

How did CCCC(=O)N(Cc1cc(=O)[nH]c2ccccc12)c1ccc(OC)cc1 do in these assays?
C8 TRAIL sens: 1

How did CCOc1ccc(S(=O)(=O)Nc2cc(SCC(=O)O)c(O)c3ccccc23)cc1 do in these assays?
C8 TRAIL sens: 35

What do the screens show for `Cc1c(C)c2ccc(OCC(=O)NCCN3CCOCC3)cc2oc1=O`?
C8 TRAIL sens: 22

What do the screens show for `Nc1c(Cl)cc(C(=O)NC2CC2)cc1Cl`?
C8 TRAIL sens: -3

Results for Brc1ccc(-c2ccc(/C=N/Nc3nncc(-c4ccccc4)n3)o2)cc1 ?
C8 TRAIL sens: 20; FLuc inh counter: -3; FLuc act counter: 1; PPC-1+TRAIL kill: 5

How did COc1cccc(NC(=O)c2cc3ccccc3o/c2=N\O)c1 do in these assays?
C8 TRAIL sens: 55*

Results for ON=C1C2CC=C(c3ccccc3)C1CCC2 (stereo unspecified) ?
C8 TRAIL sens: -6

Results for Cc1ccc(C(=O)Nc2ccc(Cl)cc2C)c(Cl)c1 ?
C8 TRAIL sens: 55*; FLuc inh counter: 76*; FLuc act counter: 0.2; PPC-1+TRAIL kill: 44

Results for COc1ccccc1C(CNc1ccc(S(=O)(=O)N2CCCC2)cc1[N+](=O)[O-])N(C)C (stereo unspecified) ?
C8 TRAIL sens: 65*

What do the screens show for `CCOc1ccc(N2C(=O)/C(=C/c3ccccn3)SC2=S)cc1`?
PPC-1+TRAIL kill: -28

Results for COc1ccc(NC(=O)c2cc3ccccc3o2)cc1 ?
C8 TRAIL sens: 38; FLuc inh counter: 53*; FLuc act counter: 0.5; PPC-1+TRAIL kill: 40

What do the screens show for `Cc1cc(=O)[nH]c(SCC(=O)N2CCN(C(=O)c3ccco3)CC2)n1`?
C8 TRAIL sens: -16

Results for COc1ccc(OC)c(CNc2ncc(-c3ccc(F)cc3)n2C)c1 ?
C8 TRAIL sens: 7

How did Cc1ccc(CN=c2c([N+](=O)[O-])nn(-c3cccc(C)c3)n2O)cc1 do in these assays?
C8 TRAIL sens: 49*; FLuc inh counter: -6; FLuc act counter: 1.1; PPC-1+TRAIL kill: 16

What do the screens show for `O=C(/C=C/c1ccco1)Nc1ccccc1C(=O)O`?
C8 TRAIL sens: 48*; FLuc inh counter: 80*; FLuc act counter: 0.2; PPC-1+TRAIL kill: 20

How did COC(=O)c1ccccc1NC(=O)c1cc(-c2ccc(O)cc2)on1 do in these assays?
C8 TRAIL sens: 51*; FLuc inh counter: -10; FLuc act counter: 1.1; PPC-1+TRAIL kill: -7

How did O=C(NCCc1ccccc1)c1ccc2c(c1)OCCO2 do in these assays?
C8 TRAIL sens: 83*

How did CC1CCN(C(=O)c2ccc3c(c2)OCO3)CC1 do in these assays?
C8 TRAIL sens: -29

Results for COc1ccc(/C=C(\C#N)C(=O)OCC(=O)NC(C)c2ccccc2)cc1 (stereo unspecified) ?
C8 TRAIL sens: -5; FLuc inh counter: -9; FLuc act counter: 1.1; PPC-1+TRAIL kill: 0

How did O=C(N/N=C/c1cccs1)c1ccc2c(c1)OCO2 do in these assays?
C8 TRAIL sens: 76*; FLuc inh counter: 88*; FLuc act counter: 0.1; PPC-1+TRAIL kill: 59*

What do the screens show for `Cc1ccc(OCCC(=O)OCC(=O)Nc2cc(S(=O)(=O)N(C)C)ccc2C)cc1`?
C8 TRAIL sens: -3; FLuc inh counter: 58*; FLuc act counter: 0.4; PPC-1+TRAIL kill: 22

Results for COc1ccc(N(Cc2cc(=O)[nH]c3ccccc23)C(=O)CCl)cc1 ?
C8 TRAIL sens: 96*

How did CCOc1ccc2nc(NC(=O)CSc3nnc(-c4ccncc4)n3CC3CCCO3)sc2c1 (stereo unspecified) do in these assays?
C8 TRAIL sens: 46; FLuc inh counter: 68*; FLuc act counter: 0.3; PPC-1+TRAIL kill: 34

Results for O=c1oc2ccccc2cc1-c1nc2c(s1)CCCC2 ?
C8 TRAIL sens: 63*; FLuc inh counter: 67*; FLuc act counter: 0.3; PPC-1+TRAIL kill: 24

How did COc1ccccc1OCC(O)CN1CCN(C(=O)c2ccccc2)CC1 (stereo unspecified) do in these assays?
C8 TRAIL sens: 5

How did CN(C)c1ccc(/C=c2\sc3n(c2=O)CCCN=3)cc1 do in these assays?
C8 TRAIL sens: 62*; FLuc inh counter: 84*; FLuc act counter: 0.2; PPC-1+TRAIL kill: 29

Results for CCOc1ccc(N2C(N)=NC(N)=NC2(C)C)cc1 ?
C8 TRAIL sens: 75*; FLuc inh counter: -17; FLuc act counter: 1.2; PPC-1+TRAIL kill: 33

Results for Nc1ncnc2c1C(c1ccccc1)c1c(ccc3ccccc13)O2 (stereo unspecified) ?
C8 TRAIL sens: 13

What do the screens show for `COc1cc(OC)c2c(=O)cc(-c3cccnc3)oc2c1`?
C8 TRAIL sens: 5; PPC-1+TRAIL kill: 32

How did COc1ccc(-n2nc(C(=O)NCC(=O)Nc3cccc(Cl)c3)c3ccccc3c2=O)cc1 do in these assays?
C8 TRAIL sens: 7

Results for CCOC(=O)c1ccc(-c2csc(NC(=O)CN3CCC(C)CC3)n2)cc1 ?
C8 TRAIL sens: -1

Results for O=c1[nH]c(C(Cl)(Cl)Cl)nc2ccc3ccccc3c12 ?
C8 TRAIL sens: 2

What do the screens show for `N#C/C(=N\Nc1ccccc1[N+](=O)[O-])C(=N)N1CCCCC1`?
C8 TRAIL sens: 44; FLuc inh counter: 82*; FLuc act counter: 0.2; PPC-1+TRAIL kill: 37

What do the screens show for `O=C(O)c1ccccc1Nc1cc(Cl)c2nonc2c1[N+](=O)[O-]`?
C8 TRAIL sens: 10

How did Cc1csc(NC(=O)c2ccc(OCC3CCCO3)cc2)n1 (stereo unspecified) do in these assays?
C8 TRAIL sens: 54*; FLuc inh counter: 74*; FLuc act counter: 0.3; PPC-1+TRAIL kill: 32
